Usually IC50 stands for the concentration that gives 50% inhibition. A lower IC50 goes with inhibition by little substance. The term inhibition denotes the percentage by which the read-out fell short of the control.

Assay [1] is described as follows: Inhibition of Saccharomyces cerevisiae alpha-glucosidase using p-nitro-phenyl-alpha-D-glucopyranoside as substrate preincubated with enzyme followed by substrate addition measured after 10 mins for every 2.5 to 5 mins.
The subject of assay [2] is Saccharomyces cerevisiae. The assay is described as follows: Inhibition of Saccharomyces cerevisiae alpha-glucosidase using p-nitro-phenyl-alpha-D-glucopyranoside as substrate at 200 uM preincubated with enzyme followed by substrate addition measured after 10 mins for every 2.5 to 5 mins relative to control. A digest of the protocol:
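Sample mixed with baker's yeast alpha-glucosidase stock (0.11 U/ml in 50 mM PBS) and preincubated at 36 °C. pNPG stock (1.35 mM) then added, incubated 10 min at 36 °C, and absorbance at 405 nm read every 2.5–5 min. PBS replaced sample as control. % inhibition = [1 − (ΔAbs sample/ΔAbs control)] × 100; triplicates; IC50 from six-concentration dose-inhibition curve.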

For assay [3], the system named is Saccharomyces cerevisiae. Nature of the assay: Mixed type inhibition of Saccharomyces cerevisiae alpha-glucosidase using p-nitro-phenyl-alpha-D-glucopyranoside as substrate preincubated with enzyme followed by substrate addition measured after 10 mins by Lineweaver-Burk plot analysis. The essentials: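 Baker's yeast α-glucosidase (stock 0.11 U/ml in 50 mM PBS) mixed with sample and incubated at 36 °C, then p-nitrophenyl-α-D-glucopyranoside added at various concentrations and incubated at 36 °C for 10 min. Initial velocity was taken as the rate of change of absorbance at 405 nm per min. Inhibition type was assigned from Lineweaver-Burk plots.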

Assay [4] has as its system Saccharomyces cerevisiae. Nature of the assay: Competitive inhibition of Saccharomyces cerevisiae alpha-glucosidase using p-nitro-phenyl-alpha-D-glucopyranoside as substrate preincubated with enzyme followed by substrate addition measured after 10 mins by Lineweaver-Burk plot analysis. A digest of the protocol: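 Baker's yeast alpha-glucosidase (stock 0.11 U/ml in 50 mM PBS) with pNPG at various concentrations, 36 °C. Initial velocity taken as the per-minute change in 405 nm absorbance. Inhibition type assigned from Lineweaver-Burk plots at several inhibitor levels plus an uninhibited series.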

The source made the active and inactive calls. The rule behind the calls is not given here.

Regarding `COC(=O)C[C@@H](CO)O[C@@H]1O[C@H](CO)[C@@H](O)[C@H](O)[C@H]1OC(=O)C(=O)c1ccc(O)cc1`, the IC50 in assay [1] was determined as 165 µM. This molecule also had an inhibition in the assay on Saccharomyces cerevisiae [2] of 56.6%.

In turn, `COc1cc(-c2cc(=O)c3c(O)cc(O)cc3o2)cc(OC)c1O` [TRICIN] had an IC50 in assay [1] of 162 µM. Besides, the inhibition in the assay with Saccharomyces cerevisiae [2] was determined as 59.1%.

The molecule `O=C1C[C@@H](O[C@@H]2O[C@H](CO)[C@@H](O)[C@H](OC(=O)Cc3ccc(O)cc3)[C@H]2OC(=O)Cc2ccc(O)cc2)CO1` had an IC50 in assay [1] of 152 µM. Moreover, the inhibition in the assay on Saccharomyces cerevisiae [2] worked out at 58.3%.

For the molecule `COC(=O)/C=C/c1ccc(O)c(O)c1`, the inhibition in the assay with Saccharomyces cerevisiae [2] worked out at 1.6%.

For the molecule `CC(=O)/C=C/C1=C(C)[C@@H](O)[C@@H](O)CC1(C)C`, the inhibition in the assay with Saccharomyces cerevisiae [2] stood at 11.5%.

Regarding `COc1cc(-c2cc(=O)c3c(O)cc(O)cc3o2)cc(OC)c1O[C@@H](CO)[C@@H](O)c1ccc(O)cc1`, the inhibition in the assay on Saccharomyces cerevisiae [2] stood at 8.3%.

Turning to `O=C1C[C@@H](O[C@@H]2O[C@H](CO)[C@@H](O)[C@H](OC(=O)Cc3ccccc3)[C@H]2OC(=O)Cc2ccc(O)cc2)CO1`, the IC50 in assay [1] was found to be 145 µM. Also, in the assay on Saccharomyces cerevisiae [2], the inhibition is 58.9%. In addition, the inhibition entry in the assay on Saccharomyces cerevisiae [3] is “Active”.

For the molecule `O=C(CO)c1c[nH]c2ccccc12`, the inhibition in the assay on Saccharomyces cerevisiae [2] was determined as 1.6%.

The molecule `CC1(C)C[C@@H](O)C[C@@]2(C)OC(=O)C=C12` yielded an inhibition in the assay on Saccharomyces cerevisiae [2] of 6.4%.

In turn, `C=C1C(=O)O[C@@H]2/C=C(\C)CC/C=C(\C(=O)O[C@@H]3O[C@H](CO)[C@@H](O)[C@H](O)[C@H]3O)CC[C@@H]12` had an inhibition in the assay on Saccharomyces cerevisiae [2] of 13.1%.

Turning to `CC(=O)/C=C/C1=C(C)[C@@H](O)[C@@H](O[C@@H]2O[C@H](CO)[C@@H](O)[C@H](O)[C@H]2O)CC1(C)C`, in the assay on Saccharomyces cerevisiae [2], the inhibition came out at 0%.

On to `CC1(C)C[C@H](O)C[C@@]2(C)OC(=O)C=C12`, for which, in the assay on Saccharomyces cerevisiae [2], the inhibition is 8.8%.

For `COc1cc([C@H](OC)[C@H](CO)Oc2c(OC)cc(-c3cc(=O)c4c(O)cc(O)cc4o3)cc2OC)ccc1O`, in the assay on Saccharomyces cerevisiae [2], the inhibition was 9.1%.

In the case of `CC(=O)/C=C/[C@]12O[C@@]1(C)C[C@@H](O)CC2(C)C`, the inhibition with Saccharomyces cerevisiae [2] worked out at 17.6%.

In turn, `O=C1C[C@@H](O[C@@H]2O[C@H](CO)[C@@H](O)[C@H](O)[C@H]2OC(=O)Cc2ccc(O)cc2)CO1` displayed an IC50 in assay [1] of 181 µM. The molecule also showed an inhibition in the assay on Saccharomyces cerevisiae [2] of 57.6%.

The molecule `O=c1cc(-c2ccc(O)c(O)c2)oc2cc(O)cc(O)c12` [LUTEOLIN] returned an IC50 in assay [1] of 39.8 µM. In the assay on Saccharomyces cerevisiae [2], this molecule gave an inhibition of 99.6%. For the same molecule, the inhibition entry in the assay with Saccharomyces cerevisiae [3] was “Active”.

As for `C[C@H]1O[C@H](O[C@H]2[C@H](O)[C@@H](O)[C@@H](O[C@H]3[C@H](O)[C@@H](O)C(O)O[C@@H]3CO)O[C@@H]2CO)[C@H](O)[C@@H](O)[C@@H]1N[C@H]1C=C(CO)[C@@H](O)[C@H](O)[C@H]1O` (stereo partly drawn) [ACARBOSE], the IC50 in assay [1] came out at 180 µM. Besides, the inhibition in the assay on Saccharomyces cerevisiae [2] was determined as 51.8%.

In turn, `COc1cc(-c2cc(=O)c3c(O)cc(O)cc3o2)ccc1O` yielded an inhibition in the assay on Saccharomyces cerevisiae [2] of 56.9%.

In assay [1], `COC(=O)C[C@@H](CO)O[C@@H]1O[C@H](CO)[C@@H](O)[C@H](OC(=O)Cc2ccccc2)[C@H]1OC(=O)C(=O)c1ccc(O)cc1` came in with an IC50 of 165 µM. The molecule also gave an inhibition with Saccharomyces cerevisiae [2] of 56.6%.

`O=C(Cc1ccc(O)cc1)O[C@H]1[C@@H](O)[C@H](OC(=O)Cc2ccc(O)cc2)[C@H](OC(=O)Cc2ccc(O)cc2)[C@@H](O)[C@@H]1O` gave an IC50 in assay [1] of 61.2 µM. The same molecule registered an inhibition with Saccharomyces cerevisiae [2] of 77.6%. Besides, in the assay on Saccharomyces cerevisiae [4], the inhibition result is “Active”.

The molecule `COc1cc([C@H](OC)[C@@H](CO)Oc2c(OC)cc(-c3cc(=O)c4c(O)cc(O)cc4o3)cc2OC)ccc1O` came in with an inhibition with Saccharomyces cerevisiae [2] of 13.2%.

On to `COc1cc(/C=C/CO)cc(OC)c1O[C@@H]1O[C@H](CO)[C@@H](O)[C@H](O)[C@H]1O`, for which, in the assay with Saccharomyces cerevisiae [2], the inhibition was determined as 1.8%.

On to `CC1=CC(=O)CC(C)(C)[C@]1(O)/C=C/[C@@H](C)O[C@@H]1O[C@H](CO)[C@@H](O)[C@H](O)[C@H]1O`, for which the inhibition in the assay with Saccharomyces cerevisiae [2] came out at 9.4%.

Molecule `COc1cc(-c2oc3cc(O)cc(O)c3c(=O)c2O)cc(O)c1OC` registered an IC50 in assay [1] of 154 µM. The molecule further came in with an inhibition in the assay with Saccharomyces cerevisiae [2] of 57.4%.

The molecule `CC1=CC(=O)CC(C)(C)[C@@]1(O)/C=C/[C@@H](C)O[C@@H]1O[C@H](CO)[C@@H](O)[C@H](O)[C@H]1O` yielded an inhibition in the assay on Saccharomyces cerevisiae [2] of 13.7%.

In turn, `O=c1ccc2cc(O[C@@H]3O[C@H](CO)[C@@H](O)[C@H](O)[C@H]3O)c(O)cc2o1` registered an inhibition with Saccharomyces cerevisiae [2] of 1.8%.

The molecule `Nc1ncnc2c1ncn2[C@@H]1O[C@H](CO)[C@@H](O)[C@H]1O` returned an inhibition in the assay with Saccharomyces cerevisiae [2] of 10.3%.

Take `COc1cc(-c2cc(=O)c3c(O)cc(O)cc3o2)cc(OC)c1O[C@H](CO)[C@@H](O)c1ccc(O)cc1`: the inhibition with Saccharomyces cerevisiae [2] was 8.7%.

In assay [1], `COC(=O)C[C@@H](CO)O[C@@H]1O[C@H](CO)[C@@H](O)[C@H](OC(=O)Cc2ccccc2)[C@H]1OC(=O)Cc1ccc(O)cc1` had an IC50 of 150 µM. Also, the inhibition in the assay on Saccharomyces cerevisiae [2] came out at 59.7%.
